Assay outcomes from PubChem BioAssay.
A selection: hits, their analogues and other compounds. The true share with any hit is near 1.7%.
Ecoli rRNA inh = selective bacterial rRNA inhibition in E. coli; E. coli WT GFP vs humanized-ribosome RFP mutants, fluorescence, 24 h; hits give low values; DMSO median 0, no signal -100; GFP signal change (wild-type ribosome), % (test concentration not listed); 350,000 compounds, 1.6% hits;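 active = significant combined selectivity score with lowered wild-type GFP, culture density cut under 30%, mutant RFP and density less affected; inactive = any of these conditions unmet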
CaV13 FRET inh = Primary screen for inhibitors of IQ motif and Ca2+-dependent inactivation inhibitor domain binding in CACNA1D, Förster resonance energy transfer in living cells, …. 340,000 compounds, 0.098% hits. HEK cells, CFP/YFP FRET ICDI-IQ, plate reader, 10 min; percent FRET-ratio fall versus neutral wells. inhibition, % at 12.3 µM. AID 743397;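 active = mean replicate inhibition of at least 30% and at least 1% of replicates passing that level; inconclusive = only one of the two criteria is met; inactive = neither criterion is met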;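 note: 0% = median of the neutral control wells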
Cneo AK release = causes C. neoformans cell lysis. adenylate kinase release luminescence, 4 h; normalised: neutral wells 0, clomiphene wells 100. lysis activity, % at 15 µM. 360,000 compounds, 0.2% hits. AID 651654;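 active = mean lysis activity across replicates of at least 80%, whatever share of replicates individually reach that level; inactive = mean lysis activity below 80%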
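Test system: log-phase Cryptococcus neoformans yeast cells; Quantity: yeast cell density of 5 × 10^6 cells/mL; Buffer or medium: YPD; Doses: single compound concentration per well; Timing: 4 h at 37 °C static, read 1 h later; Measured by: AK luminescence; Read-out basis: lysis from increased AK signal; Control set: Clomiphene as positive control.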
F508del corr = CFTR F508del correction in bronchial cells. CFBE cells, YFP halide quenching; stimulated with forskolin plus potentiator P3; % fluorescence drop versus neutral controls. activity (quench increase), % at 7.58 µM. 350,000 compounds, 0.36% hits. AID 720511;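 active = mean added fluorescence quench of at least 8% versus neutral control, with both replicates also reaching 8%; inconclusive = only one of the mean or replicate conditions met; inactive = mean below 8% and not both replicates reaching 8%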;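 note: cells transiently co-express mutant CFTR-F508del with the halide-sensitive YFP; corrector assay measuring rescue of mutant channel to the surface after 24 h compound exposure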
* marks the source's active call; other numbers are inactive results; ? = inconclusive; nt = not tested or not shown; + = active, no number.

SMILES	Ecoli rRNA inh	CaV13 FRET inh	Cneo AK release	F508del corr
Cc1cccc(N(C(=O)Nc2ccc(Cl)cc2)C2=NCC(C)S2)n1 (stereo not drawn)	-29*	2	1	0
Cc1noc(C)c1NC(=O)Nc1ccc2c(c1)C(=O)N([C@H](C)CO)C[C@@H](C)[C@H](CN(C)Cc1ccc(Cl)c(Cl)c1)O2	-5	nt	0	-2
O=C1N(Cc2ccccc2)Cc2ccccc2[C@@H]2OC(c3ccc(OCCCO)cc3)=N[C@]12Cc1ccccc1	nt	nt	-17	-2
Cc1ccc(CN(C)C(=O)c2ccc(NS(=O)(=O)c3ccc4[nH]c(=O)[nH]c4c3)cc2)cc1	0	-4	1	3
CCOC(=O)c1c(C)nc(C)c(C(=O)OCC)c1-c1ccccc1	-41*	-8	nt	0
Cc1ccc(S(=O)(=O)N2CCCCC2CCNC(=O)C(=O)NCc2ccccc2)cc1 (stereo not drawn)	4	-1	6	9.8*
Cc1cccc(-c2n[nH]c(=S)n2/N=C/c2cccs2)c1	-22*	-17	9	-2
CCC(=O)NC[C@H]1N[C@H](CO)[C@@H]1c1ccc(C2=CCCC2)cc1	-2	nt	-1	-4
Cc1ccc(/C=C/C(=O)O)cc1S(=O)(=O)N1CCc2ccccc21	-32*	-2	2	-3
CN1OC[C@@H]2CN(Cc3ccccc3)[C@H](c3ccc(-n4ccnc4)cc3)C[C@@H]21	-32*	-7	-2	4
CCCCn1c(N)c(Sc2ccc(Cl)cc2)c(=O)[nH]c1=O	-21*	-8	-2	2
O=C(c1ccccc1)c1nccn1-c1ccc(Cl)nn1	-36*	-17	-2	0
C[C@@H]1CN(C)C(=O)Cc2cc(N(C)C)ccc2O[C@H]1CN(C)C(=O)OC(C)(C)C	1	nt	nt	nt
C[C@H](CO)N1C[C@H](C)[C@@H](CN(C)Cc2ccc(Cl)c(Cl)c2)Oc2c(NC(=O)Nc3ccc(C(F)(F)F)cc3)cccc2C1=O	-1	nt	-2	3
O=C(Nc1ccc2c(c1)nc1n2CCN(C2CCCCC2)C1)c1ccco1	0	-5	-3	0
C[C@@H]1COCn2nncc2CC[C@H](C)C(=O)N1	4	nt	nt	nt
Cc1cc(C)c(C(=O)NC2CCCc3c2cnn3-c2cccc(C)c2C)o1 (stereo not drawn)	4	-6	-3	8.4*
NC(=O)c1cc(C(=O)c2ccc(Cl)cc2Cl)c[nH]1	-13	-2	nt	3
C[C@]12CC[C@@H]3c4ccc(OS(=O)(=O)O)cc4CC[C@H]3[C@@H]1CCC2=O	-7	-5	2	-6
O=C(C[C@@H]1CC[C@@H](NC(=O)C2CC2)[C@@H](CO)O1)NCc1ccncc1	-1	nt	-1	1
CN(C)CCCN(C(=O)c1ccc2c(c1)OCCO2)c1nc2ccc(Cl)cc2s1	-46*	-3	0	-1
O=C(NCc1ccc(Cl)cc1Cl)C1CC(=O)N(Cc2ccccc2)C1 (stereo not drawn)	-23*	-2	nt	1
Cc1nnn(C23CC4CC(CC(CC(=O)Nc5ccc(C)c(C)c5)(C4)C2)C3)n1	-19*	-5	-2	0
CCC(=O)N[C@H]1CC[C@@H](CC(=O)NCc2ccc(OC)cc2)O[C@@H]1CO	3	nt	-3	3
O=C(Nc1cccnc1)c1ccc(Cl)c(S(=O)(=O)N2CCc3ccccc32)c1	-26*	-19	nt	-1
SMILES	Ecoli rRNA inh	CaV13 FRET inh	Cneo AK release	F508del corr
CNC[C@H]1Oc2c(NC(C)=O)cccc2C(=O)N(C)C[C@H]1C	-1	nt	nt	nt
COC(=O)C1=CN(Cc2ccc(OC)cc2)C=C(C(=O)OC)C1c1ccsc1	-22*	-2	nt	0
COc1ccc(/C=C/C(=O)Nc2ccc(NC(C)=O)cc2)cc1S(=O)(=O)N1CCOCC1	-5	-7	-9	1
CCCNC(=O)[C@H]1[C@H](CO)[C@H]2Cn3c(ccc(-c4ccc(F)cc4)c3=O)[C@@H]1N2CC	-1	nt	-1	-4
CCOC(=O)N1CCN(S(=O)(=O)c2ccc(C(=O)Nc3sc4c(c3C(=O)OC)CCN(C)C4)cc2)CC1	-15*	nt	-1	1
Cc1cc(/C=N/n2c(COc3ccccc3C)nc3ccccc3c2=O)c(O)c([N+](=O)[O-])c1	1	-4	nt	8.2*
CCC(=O)N1CC2(CCN(Cc3ccc(Cl)cc3)CC2)c2c([nH]c3cc(OC)ccc23)[C@H]1CO	-1	nt	nt	9.8*
COc1cccc(NC(=S)NC(=O)Cc2ccc(Cl)cc2)c1	-31	-1	83*	-1
Cc1cnc(NC(=O)c2ccc3c(c2)OCCO3)s1	-3	-5	-4	9.0*
O=C(CCCCCN1C(=O)[C@@H]2Cc3ccccc3CN2C1=O)Nc1cccc(F)c1	-35*	-4	1	3
CC(C)Cc1csc(NC(=O)C(C)C)c1C(=O)O	-1	-4	0	-1
O=S(=O)(Cc1ccccc1)N1CCCCN2[C@H](CO)[C@@H](c3ccc(-c4ccccc4)cc3)[C@@H]2C1	3	nt	-1	0
COc1ccc(OC)c(-c2nnc3n2N=C(c2ccc(OC)c(OC4CCCC4)c2)CS3)c1	-26	-10	1	4
CCN(Cc1ccccc1)c1ccccc1	4	nt	1	-2
Cc1ccc(Cl)cc1N1CCN(S(=O)(=O)N2CCCCC2)CC1	-28	-4	nt	4
O=C(O)c1cccc(NC(=O)c2ccc(COc3ccc(Cl)cc3)cc2)c1	2	-2	0	-5
Cn1cc(/C=C/C(=O)N2CCCC(C(=O)c3cccc(C(F)(F)F)c3)C2)cn1 (stereo not drawn)	-29*	-3	-1	1
COc1ccccc1C(=O)Nc1ccc2c(c1)nc1n2CCN(C2CCCCC2)C1	-18*	-16	6	0
O=C(CSc1nnnn1-c1ccccc1)CSc1nnnn1-c1ccccc1	-28*	-8	0	0
O=C(C[C@@H]1C[C@H]2c3cc(NC(=O)Nc4ccccc4)ccc3O[C@H]2[C@H](CO)O1)NCc1cccc(F)c1	-3	nt	-62	0
O=C(CSc1nc2ccc([N+](=O)[O-])cc2[nH]1)NCCc1ccccc1	-28*	-6	nt	-1
CN(Cc1ccc(F)cc1)C(=O)CCc1nnc(-c2ccccc2)o1	-5	3	nt	3
CN(C)C(CNC(=O)C1CC(=O)N(Cc2ccccc2)C1)c1ccccc1 (stereo not drawn)	10	-17	0	6
CCC(=O)N1C[C@@H](O)COC[C@@H]2O[C@H](CC(=O)NCC3CCCCC3)CC[C@H]21	1	nt	-3	-1
C[C@H](CO)N1C[C@H](C)[C@H](CN(C)C(=O)Nc2cccc(F)c2)Oc2ncc(C#CCN(C)C)cc2C1=O	8	nt	97*	3
CNC[C@H]1Oc2ccc(N(C)C)cc2CC(=O)N(C)C[C@@H]1C	1	nt	nt	nt
O=C(NCCN1CCN(c2cccc(Cl)c2)CC1)Nc1ccccc1	-15	-2	1	0
Cc1cccc(NC(=O)CC23CC4CC(C2)CC(n2nnc(C)n2)(C4)C3)c1	-23*	-5	-1	0
COc1ccc(OC)c(NC(=O)Nc2c(O)ccc3ccccc23)c1	-27*	-19	-2	1
